Screening results as filed in PubChem BioAssay.
DDE Tn6 FP inh: inhibitors of Tn6 peptide binding to human fibrin DD(E) | actives 0.21% (n = 370,000) | Fibrin DD(E) TRITC-Tn6 fluorescence polarization displacement | inhibition, % at 8.3 µM;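 active = inhibition above a per-campaign cutoff: mean of compounds within control limits plus 3 SD, cut at about 15% in these data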;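 note: 0% = median of all compound wells on the plate and 100% = blocking peptide control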
MT1-MMP act inh: inhibitors of human MT1-MMP activation; AID 651647; GFP/RFP ratio change, % at 20 µM; actives 0.061% (n = 360,000); P50281; HT1080 RFP-PRO-GFP cells, GFP/RFP ratio fluorescence, overnight; percent of plate control window, DMSO zero;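 active = GFP/RFP ratio change of at least 30% with cell ATP level not reduced by more than half and red fluorescence within 50% of control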
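Assay system: HT1080 RFP-PRO-GFP cells | Dosing: 20 µM single dose, 1% DMSO | Incubation: Cells overnight before dosing, compound overnight, 37 °C, 5% CO2 | Evaluation: GFP/RFP fluorescence ratio | Control set: DMSO-only wells and HT1080 RFP-L50D-GFP cell wells as references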
DDE Tn7 FP inh: DD(E)-Tn7 binding inhibition, primary FP screen; FP displacement of FITC-Tn7 peptide from fibrin DD(E); 0% = median of compound wells per plate; inhibition, % at 8.3 µM; actives 0.13% (n = 370,000);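 active = inhibition above the mean of compounds falling within the control limits plus 3 SD of them, cut at about 14% in these data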;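 note: 0% = plate median of compound wells and 100% = 10 µM Aha-Tn7 peptide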
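Measure: % inhibition scaled between sample-field median and high-control FP; Test system: human fibrin DD(E); Quantity: 2 µM final DD(E) protein; Doses: one dose, 8.3 µM nominal; Schedule: compound with protein 10 min, then 3 h after probe, room temperature; Detection: fluorescence polarization; Medium: Tris buffer with calcium and detergent, pH 7.8.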
SKN-1 block: C. elegans SKN-1 inhibition | C. elegans VP596 Pgst-4::GFP/RFP ratio, acrylamide-induced, 24 h | AID 624304 | inhibition, % at 21.8 µM | actives 0.49% (n = 360,000);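 active = interference check ratio from 0.5 to 1.5 plus GFP to RFP signal ratio inhibition reaching or exceeding a fixed threshold, cut at about 30% in these data, passing the limit was not always enough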
DAGLB inhibitor: blocks human DAGLB lipase activity; HEK293T DAGLB membrane lysate, EnzChek fluorogenic substrate; inhibition, % at 5.17 µM; actives 0.059% (n = 340,000); in the data active = inhibition above about 34%;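 note: 0% = enzyme with vehicle and 100% = wells lacking enzyme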
Target sequence (Q8NCG7 whole entry, looked up): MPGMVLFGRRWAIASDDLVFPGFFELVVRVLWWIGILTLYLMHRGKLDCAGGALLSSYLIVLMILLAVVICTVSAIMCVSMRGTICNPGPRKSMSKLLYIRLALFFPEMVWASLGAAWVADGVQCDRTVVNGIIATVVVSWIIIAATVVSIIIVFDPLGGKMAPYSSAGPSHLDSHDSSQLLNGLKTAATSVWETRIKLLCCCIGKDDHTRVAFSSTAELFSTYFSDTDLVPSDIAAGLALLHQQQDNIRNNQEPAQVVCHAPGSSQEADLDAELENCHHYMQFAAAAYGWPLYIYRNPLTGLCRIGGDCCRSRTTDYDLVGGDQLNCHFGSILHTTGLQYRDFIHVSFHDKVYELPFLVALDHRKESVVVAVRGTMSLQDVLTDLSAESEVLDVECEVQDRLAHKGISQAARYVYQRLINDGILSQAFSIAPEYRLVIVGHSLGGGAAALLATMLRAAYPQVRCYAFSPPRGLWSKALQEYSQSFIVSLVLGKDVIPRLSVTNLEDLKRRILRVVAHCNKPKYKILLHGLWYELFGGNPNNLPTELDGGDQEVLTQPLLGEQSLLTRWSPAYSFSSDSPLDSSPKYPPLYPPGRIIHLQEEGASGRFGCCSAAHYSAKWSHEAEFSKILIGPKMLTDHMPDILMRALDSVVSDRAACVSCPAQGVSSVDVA
PolyA inhibitor: inhibitors of polyadenylation in S. cerevisiae | S. cerevisiae SKY197-pL101 polyadenylation reporter, beta-gal luminescence; efflux-impaired pdr1/pdr3 knockout yeast; score 100 = 6 SD above DMSO | AID 1875 | actives 0.02% (n = 300,000) | activity score, % at 12 µM;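 active = lowest replicate activity score at least 50, where 100 means six control SD above control mean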;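 note: yeast exposed to compound for 9 h at 30 °C; higher score means more reporter readthrough which indicates perturbed polyadenylation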
DDE Tn6 FP ctr: counter-screen hit for Tn6 peptide-fibrin DD(E) binding disruption | shares compounds with DDE Tn6 FP inh | TRITC-Tn6 fluorescence polarization displacement; 0% = median of compound wells, not DMSO | inhibition, % at 8.3 µM | actives 2% (n = 680);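 active = inhibition above the mean of test compounds lying between the control limits plus 3 SD of those, cut at about 14% in these data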;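 note: 0% = median of compound wells and 100% = wells with Aha-Tn7 blocking peptide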
DDE Tn6 confirm: confirmation of inhibitors of Tn6 binding to human fibrin DD(E); shares compounds with DDE Tn6 FP inh; FP displacement of TRITC-Tn6 peptide from DD(E); 0% = per-plate median of test wells; actives 10% (n = 680); inhibition, % at 8.3 µM;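 active = inhibition above the mean of compounds lying within the control limits plus 3 SD, cut at about 16% in these data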;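 note: 100% = high control wells holding a competing inhibitor peptide at 10 µM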
An asterisk follows results filed as active; nt = not tested or not shown; + = active, no number. In the library only some 0.9% were active in any assay of this set; here they are far more common.

SMILES	DDE Tn6 FP inh	MT1-MMP act inh	DDE Tn7 FP inh	SKN-1 block	DAGLB inhibitor	PolyA inhibitor	DDE Tn6 FP ctr	DDE Tn6 confirm
Cc1ccc(-c2noc(CNc3ccccc3)n2)cc1	5	0	3	-28	-9	0	nt	nt
S=C(Nc1ccccc1Br)OCCN1CCCC12CCC(c1ccccc1)CC2 (centres undefined)	-3	nt	-11	nt	nt	nt	nt	nt
COC(=O)C1CN(Cc2cn(Cc3ccccc3)nn2)CCS(=O)(=O)N1Cc1ccccc1 (centres undefined)	6	nt	5	nt	nt	nt	nt	nt
CCCCC1=CC2=CC(=O)C(C)(OC(=O)CC)C(=O)C2=CO1 (centres undefined)	18*	-1	-3	14	4	16	6	0
Cc1cccc(C(=O)NNC(=O)CN2C(=O)c3ccccc3C2=O)c1	17*	3	-5	3	-1	17	-2	-6
c1ccc2c(c1)CCN(C1=Nc3cccc4cccc1c34)C2	18*	38	-4	49*	3	nt	-7	63*
Cc1ccccc1C(=O)NC(=S)Nc1ccccc1C(F)(F)F	0	-4	3	6	-6	-6	nt	nt
COC(=O)[C@]12C[C@H](CC(=O)NCc3ccccc3)C(=O)N(Cc3ccc(Cl)cc3Cl)C1=C[C@H](COCc1ccccc1)O[C@@H]2C	1	nt	4	nt	nt	nt	nt	nt
N#CCC[C@H]1CC[C@]2(CCCN(C(=O)c3ccco3)C2)O1	0	nt	0	nt	nt	nt	nt	nt
Cn1c(N)c(C(=O)COC(=O)CC2CC3CCC2C3)c(=O)n(C)c1=O (centres undefined)	16*	3	7	-3	-2	5	9	6
O=C(NCCc1ccc(F)cc1)c1ccc(Sc2ccccc2Cl)c([N+](=O)[O-])c1	-4	nt	-1	nt	nt	nt	nt	nt
COC(=O)[C@]12C=CCN1[C@H](c1ccc(C(F)(F)F)cc1)c1c(c3ccccc3n1S(=O)(=O)c1ccc(C)cc1)C2	17*	nt	-9	nt	nt	nt	2	4
Cc1ccc(-n2c(SCC(=O)c3ccccc3Cl)nnc2-c2cnccn2)cc1	7	nt	-1	nt	nt	nt	nt	nt
COC(=O)N/N=C\c1cc2c(cc1Br)OCO2	17*	-1	1	19	0	11	4	-8
CC1CCC/C(=C\Nc2ccc(O)cc2)C1=O (centres undefined)	17*	16	4	10	6	-14	-7	-10
CCN(CC)c1ccc2cc(C(N)=O)c(=O)oc2c1	20*	-14	-8	15	-6	-5	1	0
Cc1ccc(NS(=O)(=O)c2ccc(Cl)c(C(=O)Nc3ccccc3-c3nc4ccccc4[nH]3)c2)cc1C	16*	-12	-5	-1	-5	-15	8	3
CCc1nc2ccc(C(=O)NCCOc3ccc(OC)cc3)cn2c1N(C)C(=O)C1CCCCC1	16*	-16	7	3	nt	nt	-1	-4
COc1ccc(Cl)cc1NC(=O)COC(=O)C1CC1	-10	-1	13	-24	-3	nt	nt	nt
Cc1ccc(N=Cc2c(C)[nH]n(-c3ccccc3)c2=O)nc1	14	6	7	6	1	32	nt	nt
O=c1oc2ccccc2cc1C1=Nn2c(nnc2-c2cccnc2)SC1	15*	1	-1	-9	1	9	9	3
Cc1cc2cc(CNC(=O)C(C)Oc3ccccc3)ccc2n1C (centres undefined)	36*	50	-6	55	4	8	4	4
CC(=NNC(=O)CSc1nnc(-c2ccccc2)n1-c1ccccc1)c1cccc([N+](=O)[O-])c1	1	nt	-8	nt	nt	nt	nt	nt
Cn1cccc1C(=O)NC(=O)COC(=O)CCNS(=O)(=O)c1ccc(Cl)cc1	16*	2	3	4	0	nt	4	-5
NC(=S)N/N=C/c1cccc(O)c1O	8	-6	3	2	-1	-14	nt	nt
SMILES	DDE Tn6 FP inh	MT1-MMP act inh	DDE Tn7 FP inh	SKN-1 block	DAGLB inhibitor	PolyA inhibitor	DDE Tn6 FP ctr	DDE Tn6 confirm
Fc1ccc(N2CCN(C3=Nc4ccccc4Sc4ccccc43)CC2)cc1	2	nt	-11	nt	nt	nt	nt	nt
Cc1nc2ccccc2n1-c1nc(-c2ccco2)cc(C(F)(F)F)n1	18*	7	0	11	3	-18	-3	-5
Cc1cc(C)c2ccc(N)nc2c1O	29*	10	5	-15	10	-9	-1	-9
COc1ccc(CC(=O)NC2CCCCN(Cc3ccc(Cl)cc3)C2=O)cc1OC (centres undefined)	2	nt	4	nt	nt	nt	nt	nt
COC(=O)[C@]12C[C@H](CC(=O)NCC34CC5CC(CC(C5)C3)C4)C(=O)N(Cc3ccccc3)C1=C[C@H](COCc1ccccc1)O[C@@H]2C	-4	nt	0	nt	nt	nt	nt	nt
c1ccc(-c2cncnc2)nc1	-2	3	-6	10	-7	nt	nt	nt
Cc1ccc(-n2nnnc2SCC(=O)NNC(=O)c2ccco2)cc1C	4	0	2	-7	0	2	nt	nt
COc1ccc(C(=O)N/C=C/n2cnc3cc(C(F)(F)F)ccc32)cc1	16*	-1	11	-12	-2	1	3	0
CCOC(=O)[C@@]12CN(C(=O)OC(C)(C)C)CC=C1N(Cc1ccc(OC)cc1)C(=O)[C@H]2CC(=O)NCc1cccc2ccccc12	1	nt	-2	nt	nt	nt	nt	nt
Cc1nn(-c2ccccc2)c2c1C(c1ccc([N+](=O)[O-])cc1)C(C#N)=C(N)O2 (centres undefined)	16*	2	4	11	6	-8	0	-2
COc1cc(NC(=O)C2CCCN(S(=O)(=O)c3ccc(C)cc3)C2)cc(OC)c1 (centres undefined)	6	nt	7	nt	nt	nt	nt	nt
CCC1(C)CC(CCN(Cc2ccco2)C(C)=O)(c2ccccc2)CCO1 (centres undefined)	17*	-5	-1	-3	-4	-3	4	3
CCOc1ccc(NC(=O)CN2CCN(CC(=O)Nc3cccc(F)c3)CC2)cc1	-3	4	-2	-6	-2	nt	nt	nt
CC1=[N+](C)c2ccc3ccccc3c2C1(C)C	55*	83	-2	73	4	-5	-1	8
CC[C@]12c3[nH]c4ccc(Cl)cc4c3CCN1C(=O)[C@@H](CC(=O)NC(C)(C)C)C[C@@H]2C(=O)N1CCN(C(=O)c2ccco2)CC1	16*	-3	6	-6	-1	nt	8	6
